Results collected from several papers.
Compare with care: the assays were run in different laboratories. pIC50: −log10 of the molar value.

| Structure (SMILES) | target or system | assay | system | conditions | measurement | result |
| --- | --- | --- | --- | --- | --- | --- |
| O=c1ccc2nc3ccc(OCc4ccc([N+](=O)[O-])o4)cc3oc-2c1 | Staphylococcus aureus | microbial growth | MRSA | 24 h | MIC | > 32 µg/mL |
| N.N.[Cl][Pt][Cl] | HK-2 | cell growth or viability, MTT |  | 72 h | pIC50 | 5.12 |
| COc1c(N2C[C@@H]3CCCN[C@@H]3C2)c(F)cc2c(=O)c(C(=O)O)cn(C3CC3)c12 | Escherichia coli | microbial growth | ATCC25922 |  | MIC | 0.03 µM |
| Oc1c(Br)cc(Br)cc1-c1[nH]c(Br)c(Br)c1Br | Staphylococcus aureus | microbial growth | ATCC29213 MSSA |  | MIC | 0.58 µM |
| COc1c(N2CC3CCCNC3C2)c(F)cc2c(=O)c(C(=O)OCc3cnc([N+](=O)[O-])s3)cn(C3CC3)c12 (centres unmarked) | Escherichia coli | microbial growth | ATCC25922 |  | MIC | 0.09 µM |
| CN[C@H](CC(C)C)C(=O)N[C@H]1C(=O)N[C@@H](CC(N)=O)C(=O)N[C@H]2C(=O)N[C@H]3C(=O)N[C@H](C(=O)N[C@H](C(=O)O)c4cc(O)cc(O)c4-c4cc3ccc4O)[C@H](O)c3ccc(c(Cl)c3)Oc3cc2cc(c3O[C@@H]2O[C@H](CO)[C@@H](O)[C@H](O)[C@H]2O[C@H]2C[C@](C)(N)[C@H](O)[C@H](C)O2)Oc2ccc(cc2Cl)[C@H]1O | Staphylococcus aureus | microbial growth, broth dilution | MRSA | 24 h, drug-resistant strain | MIC | 0.67 µM |
| Oc1c(Cl)cc(Cl)cc1-c1[nH]c(Cl)c(Cl)c1Cl | Staphylococcus aureus | microbial growth | BAA44 MRSA |  | MIC | 0.06 µM |
| O=c1ccc2nc3ccc(O)cc3oc-2c1 | Escherichia coli | microbial growth |  | 24 h | MIC | > 32 µg/mL |
